Data published in ChEMBL document CHEMBL2321793, “Discovery of a novel broad-spectrum antifungal agent derived from albaconazole” (ACS Med Chem Lett, 2013).
≈ marks a conversion by molar mass, not a printed value.

Legend:
[1] = system: Nakaseomyces glabratus; assay: Antifungal activity against Candida glabrata CAGL2 after 24 hrs by spectrofluorometric analysis; assay type: functional; details: CAGL2, 24 h
[2] = system: Pichia kudriavzevii; assay: Antifungal activity against Candida krusei CAKR8 after 24 hrs by spectrofluorometric analysis; assay type: functional; details: CAKR8, 24 h
[3] = system: Candida albicans; assay: Antifungal activity against fluconazole-resistant Candida albicans DSY735 after 24 hrs by spectrofluorometric analysis; assay type: functional; details: DSY735, 24 h
[4] = system: Candida parapsilosis; assay: Antifungal activity against acquired-resistant Candida parapsilosis CAPA2 after 24 hrs by spectrofluorometric analysis; assay type: functional; details: Lodderomyces parapsilosis, CAPA2, 24 h
[5] = system: Candida parapsilosis; assay: Antifungal activity against acquired-resistant Candida parapsilosis CAPA1 after 24 hrs by spectrofluorometric analysis; assay type: functional; details: Lodderomyces parapsilosis, CAPA1, 24 h
[6] = system: Pichia kudriavzevii; assay: Antifungal activity against Candida krusei CAKR7 after 24 hrs by spectrofluorometric analysis; assay type: functional; details: CAKR7, 24 h
[7] = system: Candida albicans; assay: Antifungal activity against fluconazole-susceptible Candida albicans CAAL97 after 24 hrs by spectrofluorometric analysis; assay type: functional; details: CAAL97, 24 h
[8] = system: Candida albicans; assay: Antifungal activity against fluconazole-susceptible Candida albicans CAAL93 after 24 hrs by spectrofluorometric analysis; assay type: functional; details: CAAL93, 24 h
[9] = system: Candida albicans; assay: Antifungal activity against fluconazole-resistant Candida albicans DSY292 after 24 hrs by spectrofluorometric analysis; assay type: functional; details: DSY292, 24 h
[10] = target: T1, Lanosterol 14-alpha demethylase (Candida albicans (strain SC5314 / ATCC MYA-2876) (Yeast), UniProt P10613); assay: Inhibition of CYP51 in fluconazole-susceptible Candida albicans CAAL93 assessed as zymosterol level at 4.5 ng/mL after 2 hrs; set-up: scale not given: the % may be the effect or the level left
[11] = system: Aspergillus fumigatus; assay: Antifungal activity against Aspergillus fumigatus ASFU13 after 48 hrs by M38 method; assay type: functional; details: ASFU13, 48 h
[12] = target: T1, Lanosterol 14-alpha demethylase; assay: Inhibition of CYP51 in fluconazole-susceptible Candida albicans CAAL93 assessed as 14-methylepisterol level at 4.5 ng/mL after 2 hrs; set-up: scale not given: the % may be the effect or the level left
[13] = system: Candida albicans; assay: Antifungal activity against fluconazole-susceptible Candida albicans CAAL93 infected in Swiss mouse assessed as host survival at 15 mg/kg, po qd for 5 days measured after 13 days; assay type: functional
Procedure, shortened: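 Transiently neutropenic Swiss mice were infected intravenously with C. albicans CAAL93 blastoconidia. Oral dosing began 1 h post-infection at 15 mg/kg body weight, in 5% DMSO, once daily for 5 consecutive days. Controls received 100 μL 0.9% saline with 5% DMSO. The read-out was survival rate on day 13 after infection, compared by log-rank test.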

[14] = system: Aspergillus fumigatus; assay: Antifungal activity against Aspergillus fumigatus ASFU20 after 48 hrs by M38 method; assay type: functional; details: ASFU20, 48 h
[15] = system: Rhizomucor miehei; assay: Antifungal activity against Rhizomucor miehei RHMI1 after 48 hrs by broth microdilution test
[16] = target: T1, Lanosterol 14-alpha demethylase; assay: Inhibition of CYP51 in fluconazole-susceptible Candida albicans CAAL93 assessed as ergosterol level after 2 hrs
[17] = system: Aspergillus fumigatus; assay: Antifungal activity against Aspergillus fumigatus ASFU23 after 48 hrs by M38 method; assay type: functional; details: ASFU23, 48 h
[18] = target: T1, Lanosterol 14-alpha demethylase; assay: Inhibition of CYP51 in fluconazole-susceptible Candida albicans CAAL93 assessed as lanosterol level at 22 ng/mL after 2 hrs; set-up: scale not given: the % may be the effect or the level left
[19] = target: T1, Lanosterol 14-alpha demethylase; assay: Inhibition of CYP51 in fluconazole-susceptible Candida albicans CAAL93 assessed as ergosterol level at 4.5 ng/mL after 2 hrs; set-up: scale not given: the % may be the effect or the level left
[20] = target: T1, Lanosterol 14-alpha demethylase; assay: Inhibition of CYP51 in fluconazole-susceptible Candida albicans CAAL93 assessed as episterol level at 4.5 ng/mL after 2 hrs; set-up: scale not given: the % may be the effect or the level left
[21] = system: Aspergillus fumigatus; assay: Antifungal activity against Aspergillus fumigatus ASFU17 after 48 hrs by M38 method; assay type: functional; details: ASFU17, 48 h
[22] = target: T1, Lanosterol 14-alpha demethylase; assay: Inhibition of CYP51 in fluconazole-susceptible Candida albicans CAAL93 assessed as 14-methylepisterol level at 22 ng/mL after 2 hrs; set-up: scale not given: the % may be the effect or the level left
[23] = target: T1, Lanosterol 14-alpha demethylase; assay: Inhibition of CYP51 in fluconazole-susceptible Candida albicans CAAL93 assessed as eburicol level at 4.5 ng/mL after 2 hrs; set-up: scale not given: the % may be the effect or the level left
[24] = Antifungal activity against Scedosporium sp. SCSP1 after 48 hrs by broth microdilution test; assay type: functional
[25] = system: Aspergillus fumigatus; assay: Antifungal activity against Aspergillus fumigatus ASFU19 after 48 hrs by M38 method; assay type: functional; details: ASFU19, 48 h
[26] = target: T1, Lanosterol 14-alpha demethylase; assay: Inhibition of CYP51 in fluconazole-susceptible Candida albicans CAAL93 assessed as 14-methyfecosterol level at 22 ng/mL after 2 hrs; set-up: scale not given: the % may be the effect or the level left
[27] = target: T1, Lanosterol 14-alpha demethylase; assay: Inhibition of CYP51 in fluconazole-susceptible Candida albicans CAAL93 assessed as 14-methyfecosterol level at 4.5 ng/mL after 2 hrs; set-up: scale not given: the % may be the effect or the level left
[28] = system: Aspergillus fumigatus; assay: Antifungal activity against Aspergillus fumigatus ASFU7 after 48 hrs by M38 method; assay type: functional; details: ASFU7, 48 h
[29] = target: T1, Lanosterol 14-alpha demethylase; assay: Inhibition of CYP51 in fluconazole-susceptible Candida albicans CAAL93 assessed as lanosterol level at 4.5 ng/mL after 2 hrs; set-up: scale not given: the % may be the effect or the level left
[30] = Antifungal activity against Rhizomucor pusillus RHPU1 after 48 hrs by broth microdilution test; assay type: functional
[31] = target: T1, Lanosterol 14-alpha demethylase; assay: Inhibition of CYP51 in fluconazole-susceptible Candida albicans CAAL93 assessed as eburicol level at 22 ng/mL after 2 hrs; set-up: scale not given: the % may be the effect or the level left
[32] = target: T1, Lanosterol 14-alpha demethylase; assay: Inhibition of CYP51 in fluconazole-susceptible Candida albicans CAAL93 assessed as 14-methyl-3,6-diol level at 22 ng/mL after 2 hrs; set-up: scale not given: the % may be the effect or the level left
[33] = target: T1, Lanosterol 14-alpha demethylase; assay: Inhibition of CYP51 in fluconazole-susceptible Candida albicans CAAL93 assessed as ergosterol level at 22 ng/mL after 2 hrs; set-up: scale not given: the % may be the effect or the level left

T1 sequence (P10613 whole entry): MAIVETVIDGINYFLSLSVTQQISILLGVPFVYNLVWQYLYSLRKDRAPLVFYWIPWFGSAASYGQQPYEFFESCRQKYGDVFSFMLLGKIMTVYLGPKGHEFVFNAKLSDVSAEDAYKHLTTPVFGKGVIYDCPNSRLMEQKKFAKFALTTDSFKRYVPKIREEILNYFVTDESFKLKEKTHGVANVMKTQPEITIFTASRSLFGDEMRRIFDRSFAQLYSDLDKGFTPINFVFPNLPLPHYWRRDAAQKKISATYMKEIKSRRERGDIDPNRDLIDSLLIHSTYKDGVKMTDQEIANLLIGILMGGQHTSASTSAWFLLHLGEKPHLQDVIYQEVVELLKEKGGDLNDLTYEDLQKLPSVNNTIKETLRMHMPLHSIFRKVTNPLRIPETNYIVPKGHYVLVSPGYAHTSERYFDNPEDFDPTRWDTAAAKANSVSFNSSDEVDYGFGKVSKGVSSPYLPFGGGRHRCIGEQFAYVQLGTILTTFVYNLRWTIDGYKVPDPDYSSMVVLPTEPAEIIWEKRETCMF

Structure (SMILES) | MIC [1] [µg/mL] | MIC [2] [µg/mL] | MIC [3] [µg/mL] | MIC [4] [µg/mL] | MIC [5] [µg/mL] | MIC [6] [µg/mL] | MIC [7] [µg/mL] | MIC [8] [µg/mL] | MIC [9] [µg/mL] | MIC [11] [µg/mL] | MIC [14] [µg/mL] | MIC [17] [µg/mL] | MIC [21] [µg/mL] | MIC [25] [µg/mL] | MIC [28] [µg/mL] | other results
OC(Cn1cncn1)(Cn1cncn1)c1ccc(F)cc1F [FLUCONAZOLE] | 7.7 (≈ 25.1 µM) | 12.9 (≈ 42.1 µM) | 11 (≈ 35.9 µM) | > 30 | > 30 | > 30 | 0.018 (≈ 0.0588 µM) | 0.062 (≈ 0.202 µM) | 21 (≈ 68.6 µM) |  |  |  |  |  |  | 
C[C@@H](n1cnc2cc3scnc3cc2c1=O)[C@](O)(Cn1cncn1)c1ccc(F)cc1F | 0.068 (≈ 0.15 µM) | < 0.005 | 0.118 (≈ 0.26 µM) | 0.127 (≈ 0.279 µM) | 0.013 (≈ 0.0286 µM) | 0.182 (≈ 0.4 µM) | < 0.001 | 0.011 (≈ 0.0242 µM) | 0.94 (≈ 2.07 µM) | 3.1 (≈ 6.82 µM) | 4.5 (≈ 9.9 µM) | 0.27 (≈ 0.594 µM) | 2.2 (≈ 4.84 µM) | 2.1 (≈ 4.62 µM) | 0.28 (≈ 0.616 µM) | Activity [10]: 2%; Activity [12]: 5.9%; survival at 15 mg/kg [13]: 75%; MIC [15]: 2 µg/mL (≈ 4.4 µM); inhibition (INH) [16]: Dose-dependent effect; Activity [18]: 41.6%; Activity [19]: 51.1%; Activity [20]: 2.9%; Activity [22]: 15.7%; Activity [23]: 4.4%; MIC [24]: 1 µg/mL (≈ 2.2 µM); Activity [26]: 11.4%; Activity [27]: 3.8%; Activity [29]: 29.9%; MIC [30]: 1 µg/mL (≈ 2.2 µM); Activity [31]: 20.4%; Activity [32]: 5.4%; Activity [33]: 5.4%
CCC(C)n1ncn(-c2ccc(N3CCN(c4ccc(OCC5COC(Cn6cncn6)(c6ccc(Cl)cc6Cl)O5)cc4)CC3)cc2)c1=O (stereo not drawn) [ITRACONAZOLE] |  |  |  |  |  |  |  |  |  | > 71 | > 71 | > 71 | > 71 | > 71 | 0.42 (≈ 0.595 µM) | 
